According to ChEMBL document CHEMBL1126763, “Nonpeptide angiotensin II receptor antagonists. Synthesis and biological activity of potential prodrugs of benzimidazole-7-carboxylic acids” (J Med Chem, 1993):

Key:
[1] = target: T1, Angiotensin II receptor (Rattus norvegicus) (UniProt P29089+P25095+P35351); test: Inhibitory activity on AII (100 ng/kg iv)-induced pressor response after administration at 0.1 mg/kg po in conscious male Sprague-Dawley rats at 5 h.; format: functional, organism-based; design: dose 0.1 mg/kg
In short: (§1)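 Conscious male Sprague-Dawley rats received test compounds orally at 0.1 mg/kg. AII (100 ng/kg iv) was given as a pressor challenge at each time point after dosing, and percent inhibition of the pressor response was recorded. Experiments were run in duplicate (n = 2); parent drug and one ester used n = 3. Inhibition may vary by less than 30%.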

[2] = target: T1, Angiotensin II receptor (Rattus norvegicus); test: Inhibitory activity on AII (100 ng/kg iv)-induced pressor response after administration at 0.1 mg/kg po in conscious male Sprague-Dawley rats at 7 h.; format: functional, organism-based; design: dose 0.1 mg/kg; in short: as §1
[3] = target: T1, Angiotensin II receptor (Rattus norvegicus); test: Inhibitory activity on AII (100 ng/kg iv)-induced pressor response at 0.1 mg/kg po in conscious male Sprague-Dawley rats at 1 h.; format: functional, organism-based; design: dose 0.1 mg/kg; in short: as §1
[4] = target: T1, Angiotensin II receptor (Rattus norvegicus); test: Inhibitory effect on AII (100 ng/kg iv)-induced pressor response after administration at 0.1 mg/kg po in conscious male Sprague-Dawley rats at 0.5 h.; format: functional, organism-based; design: dose 0.1 mg/kg; in short: as §1
[5] = target: T1, Angiotensin II receptor (Rattus norvegicus); test: Inhibitory activity on AII (100 ng/kg iv)-induced pressor response after administration at 0.1 mg/kg po in conscious male Sprague-Dawley rats at 2 h.; format: functional, organism-based; design: dose 0.1 mg/kg; in short: as §1
[6] = target: T1, Angiotensin II receptor (Rattus norvegicus); test: Inhibitory activity on AII (100 ng/kg iv)-induced pressor response after administration at 0.1 mg/kg po in conscious male Sprague-Dawley rats at 24 h.; format: functional, organism-based; design: dose 0.1 mg/kg; in short: as §1
[7] = target: T1, Angiotensin II receptor (Rattus norvegicus); test: Inhibitory activity on AII (100 ng/kg iv)-induced pressor response after administration at 0.1 mg/kg po in conscious male Sprague-Dawley rats at 3 h.; format: functional, organism-based; design: dose 0.1 mg/kg; in short: as §1
Rattus norvegicus [8] = test: Inhibitory activity on AII (100 ng/kg iv) -induced pressor response after administration at 0.1 mg/kg po in Dawley rats at 0.5 h; format: functional; in short: as §1
Rattus norvegicus [9] = test: Inhibitory activity on AII (100 ng/kg iv) -induced pressor response after administration at 0.1 mg/kg po in Dawley rats at 1 h; format: functional; in short: as §1

Row | SMILES | inhibition [1] [%] | inhibition [2] [%] | inhibition [3] [%] | inhibition [4] [%] | inhibition [5] [%] | inhibition [6] [%] | inhibition [7] [%] | inhibition in vivo at 0.1 mg/kg (Rattus norvegicus [8]) [%] | inhibition in vivo at 0.1 mg/kg (Rattus norvegicus [9]) [%]
1 | CCOC(=O)OC(C)OC(=O)c1cccc2nc(OCC)n(Cc3ccc(-c4ccccc4-c4nn[nH]n4)cc3)c12 (stereo unspecified) | 81 | 71 | 87 | 74 | 95 | 7 | 89 | – | –
2 | CCOc1nc2cccc(C(=O)OCOC(=O)C3CCCCC3)c2n1Cc1ccc(-c2ccccc2-c2nn[nH]n2)cc1 | 89 | 80 | 5 | 0 | 76 | 14 | 85 | – | –
3 | CCCCc1nc2cccc(C(=O)OCCO)c2n1Cc1ccc(-c2ccccc2-c2nn[nH]n2)cc1 | 21 | 25 | – | – | 10 | 20 | 11 | 7 | 7
4 | CCCCc1nc2cccc(C(=O)OCc3oc(=O)oc3C)c2n1Cc1ccc(-c2ccccc2-c2nn[nH]n2)cc1 | 75 | 77 | 63 | 32 | 81 | 55 | 88 | – | –
5 | CCCCc1nc2cccc(C(=O)O)c2n1Cc1ccc(-c2ccccc2-c2nnn(C)n2)cc1 | 13 | 26 | – | – | 6 | 23 | 9 | 22 | 26
6 | CCOc1nc2cccc(C(=O)OCOC(=O)/C=C/c3ccccc3)c2n1Cc1ccc(-c2ccccc2-c2nn[nH]n2)cc1 | 61 | 64 | 36 | -3 | 80 | 3 | 80 | – | –
7 | CCOc1nc2cccc(C(=O)O)c2n1Cc1ccc(-c2ccccc2-c2nnn[nH]2)cc1 | 85 | – | 24 | 7 | 51 | 43 | 67 | – | –
8 | CCCCc1nc(Cl)c(CO)n1Cc1ccc(-c2ccccc2-c2nnn[nH]2)cc1 | 35 | 34 | 1 | 5 | 12 | 17 | 21 | – | –
9 | CCOc1nc2cccc(C(=O)OCc3oc(=O)oc3C)c2n1Cc1ccc(-c2ccccc2-c2nn[nH]n2)cc1 | 70 | 44 | 83 | 49 | 87 | 6 | 85 | – | –
10 | CCCCc1nc2cccc(C(=O)OC(C)OC(=O)OCC)c2n1Cc1ccc(-c2ccccc2-c2nn[nH]n2)cc1 (stereo unspecified) | 81 | 75 | 89 | 64 | 84 | 61 | 89 | – | –
11 | CCCCc1nc2cccc(C(=O)OCCN(C)C)c2n1Cc1ccc(-c2ccccc2-c2nn[nH]n2)cc1 | 26 | 14 | – | – | 27 | 9 | 32 | 0 | 19
12 | CCCCc1nc2cccc(C(=O)OCc3ccncc3)c2n1Cc1ccc(-c2ccccc2-c2nn[nH]n2)cc1 | 18 | 8 | 16 | 4 | 18 | – | 16 | – | –
13 | CCCCc1nc2cccc(C(=O)O)c2n1Cc1ccc(-c2ccccc2-c2nn[nH]n2)cc1 | – | – | – | – | 45 | 42 | – | 8 | 33
14 | CCOc1nc2cccc(C(=O)OC(C)OC(=O)OC(CC)CC)c2n1Cc1ccc(-c2ccccc2-c2nn[nH]n2)cc1 (stereo unspecified) | 63 | 53 | 72 | 16 | 86 | 13 | 84 | – | –
15 | CCCCc1nc2cccc(C(=O)O)c2n1Cc1ccc(-c2ccccc2-c2nnnn2C)cc1 | 59 | 53 | – | – | 29 | 16 | 56 | 12 | 29
16 | CCOc1nc2cccc(C(=O)OC(C)OC(=O)OC3CCC3)c2n1Cc1ccc(-c2ccccc2-c2nn[nH]n2)cc1 (stereo unspecified) | 79 | 60 | 77 | 35 | 86 | 25 | 83 | – | –
17 | CCOc1nc2cccc(C(=O)OCOC(=O)OC3CCCCC3)c2n1Cc1ccc(-c2ccccc2-c2nn[nH]n2)cc1 | 53 | 54 | -3 | 1 | 4 | 11 | 15 | – | –
18 | CCOc1nc2cccc(C(=O)OC(C)OC(=O)OC(C)C)c2n1Cc1ccc(-c2ccccc2-c2nn[nH]n2)cc1 (stereo unspecified) | 80 | 67 | 91 | 70 | 84 | 12 | 79 | – | –
19 | CCOc1nc2cccc(C(=O)OC(C)OC(=O)OC3CCCCC3)c2n1Cc1ccc(-c2ccccc2-c2nn[nH]n2)cc1 (stereo unspecified) | 82 | 75 | 76 | 38 | 80 | 36 | 87 | – | –
20 | CCCCc1nc2cccc(C(=O)OC(C)OC(=O)OC3CCCCC3)c2n1Cc1ccc(-c2ccccc2-c2nn[nH]n2)cc1 (stereo unspecified) | 78 | 79 | 85 | 58 | 84 | 47 | 81 | – | –
21 | CCCCc1nc2cccc(C(=O)OCC)c2n1Cc1ccc(-c2ccccc2-c2nn[nH]n2)cc1 | 68 | 63 | – | – | 46 | 47 | – | 7 | 25

Continued, in another order:

Row | inhibition [1] [%] | inhibition [2] [%] | inhibition [3] [%] | inhibition [4] [%] | inhibition [5] [%] | inhibition [6] [%] | inhibition [7] [%] | SMILES | inhibition in vivo at 0.1 mg/kg (Rattus norvegicus [8]) [%] | inhibition in vivo at 0.1 mg/kg (Rattus norvegicus [9]) [%]
22 | 68 | 57 | 55 | 23 | 79 | 28 | 72 | CCOc1nc2cccc(C(=O)OCOC(=O)OC(C)C)c2n1Cc1ccc(-c2ccccc2-c2nn[nH]n2)cc1 | – | –
23 | 72 | 59 | 84 | 66 | 79 | 23 | 78 | CCOc1nc2cccc(C(=O)OCOC(C)=O)c2n1Cc1ccc(-c2ccccc2-c2nn[nH]n2)cc1 | – | –
24 | 77 | 64 | 14 | 5 | 55 | 14 | 68 | CCOc1nc2cccc(C(=O)OCOC(=O)OC3CCCC3)c2n1Cc1ccc(-c2ccccc2-c2nn[nH]n2)cc1 | – | –
25 | 44 | 20 | 40 | 80 | 56 | 6 | 52 | CCOc1nc2cccc(C(=O)OCOC(=O)C(C)C)c2n1Cc1ccc(-c2ccccc2-c2nn[nH]n2)cc1 | – | –
26 | 44 | 30 | 49 | 10 | 57 | 22 | 58 | CCOc1nc2cccc(C(=O)OCOC(=O)OCC3CC3)c2n1Cc1ccc(-c2ccccc2-c2nn[nH]n2)cc1 | – | –
27 | 67 | 76 | -2 | -4 | 23 | 6 | 56 | CCOc1nc2cccc(C(=O)OCOC(=O)c3ccccc3)c2n1Cc1ccc(-c2ccccc2-c2nn[nH]n2)cc1 | – | –
28 | 84 | 75 | 90 | 86 | 92 | 28 | 86 | CCOc1nc2cccc(C(=O)OC(C)OC(C)=O)c2n1Cc1ccc(-c2ccccc2-c2nn[nH]n2)cc1 (stereo unspecified) | – | –
29 | 54 | 48 | 84 | 100 | 78 | 6 | 67 | CCCC(=O)OCOC(=O)c1cccc2nc(OCC)n(Cc3ccc(-c4ccccc4-c4nn[nH]n4)cc3)c12 | – | –
30 | 38 | 31 | 76 | 76 | 60 | -4 | 60 | CCOc1nc2cccc(C(=O)OCOC(=O)CC)c2n1Cc1ccc(-c2ccccc2-c2nn[nH]n2)cc1 | – | –
31 | 62 | 54 | 31 | 7 | 61 | 9 | 65 | CCOc1nc2cccc(C(=O)OCOC(=O)C3CCCC3)c2n1Cc1ccc(-c2ccccc2-c2nn[nH]n2)cc1 | – | –
